C2C12 statin = suppression of simvastatin myotoxicity; C2C12 myotubes + simvastatin, ATP luminescence, 48 h; scaled: DMSO 0, geranylgeraniol control 100; rescue of ATP level, % at 7.49 µM; 330,000 tested, 0.78% active;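 active = mean ATP rescue above about 67%, or every replicate alone reaching that limit, limit read from the data, passing the limit was not always enough; inconclusive = no clear call, values can overlap the other calls; inactive = mean under the limit and some replicate under it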;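 also: myotubes were challenged with 10 µM simvastatin during compound exposure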
ERp5 block = inhibitors of human ERp5; Q15084; ERp5 insulin aggregation, absorbance 650 nm, 90 min; inhibition, % at 9.99 µM; 350,000 tested, 0.05% active;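 active = mean replicate inhibition above about 25%, with every replicate also reaching it, limit read from the data, passing the limit was not always enough; inconclusive = only one of those two criteria met; inactive = neither criterion met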
Target sequence (Q15084 whole entry, looked up): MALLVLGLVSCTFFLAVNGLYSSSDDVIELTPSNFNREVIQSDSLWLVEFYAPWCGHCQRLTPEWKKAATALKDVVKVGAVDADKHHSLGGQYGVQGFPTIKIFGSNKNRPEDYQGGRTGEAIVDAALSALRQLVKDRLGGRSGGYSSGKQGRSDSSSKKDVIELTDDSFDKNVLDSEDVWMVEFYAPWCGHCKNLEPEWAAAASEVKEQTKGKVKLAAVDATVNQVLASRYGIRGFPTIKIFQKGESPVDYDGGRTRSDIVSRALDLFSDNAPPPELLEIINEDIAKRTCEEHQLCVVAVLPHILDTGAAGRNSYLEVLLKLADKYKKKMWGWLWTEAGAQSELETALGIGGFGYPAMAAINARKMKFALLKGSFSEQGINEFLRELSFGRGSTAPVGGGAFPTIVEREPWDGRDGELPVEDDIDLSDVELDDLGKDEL
F508del corr = correctors of CFTR F508del function in bronchial epithelial cells. activity (quench increase), % at 7.58 µM. 350,000 tested, 0.36% active. CFBE cells, YFP halide quenching; stimulated with forskolin plus potentiator P3; % fluorescence drop versus neutral controls;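 active = mean added fluorescence quench of at least 8% versus neutral control, with both replicates also reaching 8%; inconclusive = only one of the mean or replicate conditions met; inactive = mean below 8% and not both replicates reaching 8%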;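 also: cells transiently co-express mutant CFTR-F508del with the halide-sensitive YFP; corrector assay measuring rescue of mutant channel to the surface after 24 h compound exposure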
PDI inh = PDI (human) enzyme inhibition; P07237; PDI insulin aggregation turbidity, A650, 90 min; inhibition, % at 10 µM; 350,000 tested, 0.052% active; AID 588391;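 active = mean inhibition across replicates of 30% or more, whatever share of single replicates reach that level; inconclusive = mean inhibition below 30% while every single replicate reaches 30%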
Cneo AK release = causes C. neoformans cell lysis; 360,000 tested, 0.2% active; lysis activity, % at 15 µM; adenylate kinase release luminescence, 4 h; normalised: neutral wells 0, clomiphene wells 100;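 active = mean lysis activity across replicates of at least 80%, whatever share of replicates individually reach that level; inactive = mean lysis activity below 80%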
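Assay system: Cryptococcus neoformans yeast cells / Dosing: single-point compound dose / Timing: 4 h at 37 °C static, read 1 h later / Measured by: luminescence of released adenylate kinase using an AK detection reagent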
DENV2 CPE = protects cells from dengue virus 2 cytopathic effect; CPE inhibition, % at 9.99 µM; 350,000 tested, 1.7% active; DENV2-infected cells, cytopathic effect rescue, plate reader; AID 651640; in the data active = CPE inhibition above about 20%, passing the limit was not always enough; inconclusive = no clear call, values can overlap the other calls; tested in BHK-21 cells;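 also: 0% = median of neutral control wells and 100% = median of positive control wells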
* = called active by the depositor; ? = inconclusive; nt = no result given. Most compounds without a hit are left out; they make up all but 2.3% or so of the library.

SMILES | C2C12 statin | ERp5 block | F508del corr | PDI inh | Cneo AK release | DENV2 CPE
C[C@H]1CN([C@@H](C)CO)C(=O)c2cc(NC(=O)Nc3cccc4ccccc34)ccc2O[C@H]1CN(C)C | 18.5 | -4.2 | -3.6 | nt | -4.2 | 4.7
Cc1ccc(/C=C2\SC(=S)N(CCCC(=O)Nc3cccc(C(=O)O)c3)C2=O)cc1 | -4.4 | 5.3 | 0.0 | -9.1 | -4.3 | 85.0*
COc1ccc(S(=O)(=O)Nc2ccc3c(c2)CC(=O)N([C@@H](C)CO)C[C@@H](C)[C@@H](CN(C)S(=O)(=O)c2ccc(Cl)cc2)O3)cc1 | -47.5 | 4.0 | 3.3 | nt | 2.7 | -13.6
COC(=O)[C@H](CC(C)C)NC(=O)CC[C@H]1O[C@@H](n2cc(C)c(=O)[nH]c2=O)C[C@@H]1O | 1.8 | -0.5 | -2.9 | nt | 0.8 | 69.8*
COCC(=O)Nc1ccc2c(c1)C(=O)N(C)C[C@H](OC)[C@H](C)CN(C(=O)COC)[C@H](C)CO2 | 12.3 | 2.4 | nt | nt | -5.4 | 23.9*
Nc1cccc(O)c1 | -0.6 | 7.6 | 2.0 | nt | -2.9 | 21.4*
COc1ccc(C=NCCCN2CCOCC2)cc1 | 87.6* | nt | nt | 2.4 | 1.3 | nt
CO[C@H]1CN(C)C(=O)c2ccc(NC(=O)Nc3cccc(F)c3)cc2OC[C@@H](C)NC[C@H]1C | -5.4 | -2.5 | 2.8 | nt | 0.1 | 4.9
COc1ccc(-c2cc(-c3ccc(Cl)cc3)c(C#N)c(SCC(=O)O)n2)cc1 | 8.4 | -0.4 | 1.6 | -1.2 | -1.1 | 61.2*
O=C(c1ccccc1)c1ccc(OCC(O)CN2CCCCC2)cc1 (stereo not given) | nt | nt | nt | 4.8 | -0.7 | nt
CN1CCN(C(=S)Nc2ccc(Cl)c(Cl)c2)CC1 | nt | 1.2 | 0.3 | 5.6 | 4.6 | 77.7*
Cc1noc(C)c1NC(=O)Nc1ccc2c(c1)C(=O)N([C@H](C)CO)C[C@H](C)[C@H](CN(C)C(=O)c1ccccc1)OCCCC[C@H](C)O2 | nt | -4.7 | -1.7 | nt | -2.9 | 39.3*
CCSc1cc(C)nc2c(-c3ccc(Cl)cc3)c(C)nn12 | 92.6* | -6.8 | 0.0 | -1.0 | 1.0 | 7.5
C[C@@H]1CN([C@@H](C)CO)S(=O)(=O)c2ccc(C#CC(C)(C)O)cc2O[C@@H]1CN(C)C(=O)C1CCCCC1 | -12.8 | 0.3 | -2.6 | nt | -0.5 | 21.5*
O=C(c1ccccn1)N1CC2(C1)[C@H](c1ccccc1)[C@@H](CO)N2Cc1ccccc1 | nt | 3.6 | -1.9 | nt | nt | -5.2
C[C@H](O)C#Cc1ccc2c(c1)O[C@H](CN(C)CC1CCCCC1)[C@H](C)CN([C@H](C)CO)S2(=O)=O | -13.4 | 2.3 | 1.6 | nt | -2.4 | 0.2
CC(=O)N1CC2(C1)[C@@H](c1ccc(-c3ccc(F)cc3)cc1)[C@@H](CO)N2C(C)=O | nt | -2.2 | 3.1 | nt | nt | 78.2*
CCC(=O)N(C)C[C@H]1Oc2cc(C3=CCCC3)ccc2S(=O)(=O)N([C@@H](C)CO)C[C@H]1C | -11.3 | -1.6 | -1.2 | nt | 51.9 | -2.0
CCC(=O)N1[C@H](C(=O)OC)[C@@H](CO)[C@@H]2Cn3c(ccc(/C=C/c4ccccc4)c3=O)[C@@H]21 | 43.2 | 8.9 | -1.7 | nt | 0.5 | -3.2
CCCCOC(=O)CCN1C(=O)/C(=C2\SC(=S)N(CCC(=O)OCCCC)C2=O)SC1=S | 8.9 | 6.5 | -0.1 | -6.0 | -3.1 | 75.0*
C[C@H]1CN([C@@H](C)CO)C(=O)Cc2cc(NC(=O)CCC(F)(F)F)ccc2O[C@H]1CN(C)Cc1ccc(-c2ccccc2)cc1 | 0.4 | -4.2 | 0.4 | 1.2 | 5.3 | 57.3*
COc1ccc2noc3c2c1C(=O)c1ccccc1-3 | 7.2 | 0.9 | 37.3* | -2.4 | 1.3 | 0.3
C[C@H]1[C@@H](Cc2cc(Cl)cc(Cl)c2)N(c2ccccc2)c2ccccc2CN1Cc1ccccc1 | nt | 0.5 | 6.3 | nt | nt | 43.4*
CO[C@H](CN(C)C(=O)c1ccc2c(c1)OCO2)[C@@H](C)CN([C@H](C)CO)S(=O)(=O)c1ccccc1 | 8.7 | -4.8 | 1.3 | nt | -0.7 | -3.3
O=C(COc1ccc(-c2nnco2)cc1)NCc1ccccc1Cl | nt | -0.5 | 1.0 | 1.7 | nt | 42.9*
SMILES | C2C12 statin | ERp5 block | F508del corr | PDI inh | Cneo AK release | DENV2 CPE
C[C@@H]1CN([C@@H](C)CO)C(=O)c2cccc(NC(=O)NC3CCCCC3)c2O[C@H]1CN(C)CC1CCCCC1 | -13.4 | -4.5 | 0.1 | nt | 1.0 | 44.4*
CCC(=O)Nc1ccc2c(c1)OC[C@@H](C)N(C(=O)C1CC1)C[C@H](C)[C@H](OC)CN(C)C2=O | nt | -0.3 | -3.4 | nt | nt | 36.1*
Cc1cccc(-c2ccc([C@@H]3[C@H]4CN(C(=O)c5ccc6c(c5)OCO6)CCCCN4[C@H]3CO)cc2)c1 | -14.3 | 2.5 | -3.8 | nt | 86.1* | -35.7
CO[C@H]1CN(C)C(=O)c2ccc(NC(=O)C3CCCC3)cc2OC[C@H](C)N(C(=O)CC2CC2)C[C@H]1C | 1.3 | 0.0 | 0.0 | nt | 2.2 | 2.3
C[C@@H]1CN([C@H](C)CO)C(=O)c2cc(-c3ccccc3F)cnc2O[C@H]1CN(C)Cc1ccc(F)cc1 | 0.1 | 6.8 | 1.3 | nt | -2.6 | 28.9*
C[C@@H]1CN([C@H](C)CO)C(=O)c2cc(C3=CCCC3)cnc2O[C@@H]1CN(C)Cc1ccccc1C(=O)O | -34.2 | 4.7 | -1.1 | nt | 5.7 | -5.0
COc1ccc(N2CCN(CC(O)COc3ccc(F)cc3)CC2)cc1 (stereo not given) | 3.9 | 1.3 | 1.0 | 1.5 | -1.6 | 51.9*
COc1ccc2c3c([nH]c2c1)[C@@H](CO)N(Cc1cccc(F)c1)CC31CCN(CC2CC2)CC1 | nt | nt | -4.0 | nt | nt | -30.9
Cc1ccc(S(=O)(=O)N(C)C[C@H]2OCCCC[C@H](C)Oc3ccc(NC(=O)Nc4ccc(C(F)(F)F)cc4)cc3C(=O)N([C@@H](C)CO)C[C@H]2C)cc1 | nt | -1.6 | 0.2 | nt | 0.2 | -0.3
O=C(Nc1cc(Cl)cc(Cl)c1)N[C@H]1CC[C@H](CCNS(=O)(=O)c2cccc(F)c2)O[C@@H]1CO | 14.7 | -4.0 | 1.6 | nt | -6.0 | 2.1
CCc1ccc(OCC(O)CN2CCN(c3ccccc3)CC2)cc1 (stereo not given) | 7.0 | 1.2 | -1.3 | 2.7 | -2.3 | 83.4*
O=C(Nc1ccc(S(=O)(=O)Nc2ncccn2)cc1)c1cccc([N+](=O)[O-])c1 | 3.6 | -0.1 | -1.8 | 8.1 | 1.7 | 71.1*
COc1ccc(S(=O)(=O)Nc2ccc3c(c2)C(=O)N([C@H](C)CO)C[C@H](C)[C@@H](CN(C)CC2CC2)OCCCC[C@@H](C)O3)cc1 | -10.9 | -5.9 | 3.7 | nt | 0.2 | 4.4
CC1=CC(=O)C2=C(C)CC[C@@H]3[C@H](OC(=O)[C@H]3C)[C@@H]12 | 11.0 | -0.5 | 6.8 | -4.9 | -2.3 | 12.5
Nn1c(SCC(=O)Nc2ccc(F)cc2F)nnc1-c1cccnc1 | 111.8* | nt | nt | 3.1 | -4.0 | nt
CN1C(=O)c2cc(NC(=O)c3cccs3)ccc2OC[C@@H]2O[C@@H](CC(=O)NCCN3CCCCC3)CC[C@H]21 | 11.7 | 10.4 | -4.5 | nt | -3.8 | 40.5*
O=C(c1cnc2n(c1=O)CCS2)N1CCN(c2ccc([N+](=O)[O-])cc2)CC1 | -0.9 | -6.0 | -4.5 | nt | 0.3 | -5.4

Screens as filed in PubChem BioAssay.
